Results as given in paper PMC4401318 (ACS Chemical Neuroscience, 2015).
Entries after “also recorded” stand apart in the source; their conditions may differ. Marks after values point to notes of the source that are not given here.

How the values were obtained:
KOP receptor [1] = target: T1, KOP receptor (Homo sapiens, UniProt P41145); test: Radioligand competition binding, KOP
KOP receptor [2] = target: T1, KOP receptor; test: biochemical
DOP receptor [3] = target: T2, DOP receptor (Homo sapiens, UniProt P41143); test: Radioligand competition binding, DOP
MOP receptor [4] = target: T3, MOP receptor (Homo sapiens, UniProt P35372); test: biochemical
NOP receptor [5] = target: T4, NOP receptor (Homo sapiens, UniProt P41146); test: [35S]GTPγS binding stimulation; format: biochemical; conditions: for intrinsic (agonist) activity in [35S]GTPγS assay at any of the opioid receptors: NOP, KOP, MOP and DOP, up to 10 μM; for [35S]GTPγS NOP % stim: compared to standard agonist N/OFQ
DOP receptor [6] = target: T2, DOP receptor; test: [35S]GTPγS binding stimulation; format: biochemical; conditions: for [35S]GTPγS DOP % stim: compared to standard agonist DPDPE
MOP receptor [7] = target: T3, MOP receptor; format: biochemical
KOP receptor [8] = target: T1, KOP receptor; test: Inhibition of agonist-stimulated [35S]GTPγS binding, KOP; format: biochemical; conditions: agonist U69,593 concentration-response curves; listed as AT-076
Outline: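 CHO cells stably expressing human KOP cDNA, grown in DMEM/10% FBS with 0.4 mg/mL G418. Membranes were washed into 20 mM HEPES, 10 mM MgCl2, 100 mM NaCl, pH 7.4. Membranes (8–15 μg protein) were incubated 60 min at 25 °C with 50 pM [35S]GTPγS and 10 μM GDP. U69,593 concentration–response curves were run at several fixed test-compound concentrations. Binding was read by filtration and scintillation counting. Antagonism type was assigned by Schild regression.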

NOP receptor [9] = target: T4, NOP receptor; test: Radioligand competition binding, NOP
NOP receptor [10] = target: T4, NOP receptor; test: Inhibition of agonist-stimulated [35S]GTPγS binding, NOP; format: biochemical; conditions: for nature of antagonism at NOP: agonist nociceptin concentration-response curves
DOP receptor [11] = target: T2, DOP receptor; test: Inhibition of agonist-stimulated [35S]GTPγS binding, DOP; format: biochemical
KOP receptor [12] = target: T1, KOP receptor; conditions: agonist U69,593; ref 4b; cited from earlier work
MOP receptor [13] = target: T3, MOP receptor; conditions: cited from earlier work
DOP receptor [14] = target: T2, DOP receptor; conditions: agonist DPDPE; ref 4b; cited from earlier work

| SMILES | Ki (KOP receptor [1]) [nM] | EC50 (KOP receptor [2]) [nM] | [35S]GTPγS KOP % stim (KOP receptor [2]) [%] | Ki (DOP receptor [3]) [nM] | EC50 (MOP receptor [4]) [nM] | [35S]GTPγS MOP % stim (MOP receptor [4]) [%] | EC50 (NOP receptor [5]) [nM] | intrinsic (agonist) activity in [35S]GTPγS assay at any of the opioid receptors (NOP receptor [5]) | [35S]GTPγS NOP % stim (NOP receptor [5]) [%] | [35S]GTPγS DOP % stim (DOP receptor [6]) [%] | further results |
| --- | --- | --- | --- | --- | --- | --- | --- | --- | --- | --- | --- |
| C[C@H]1CN(C2CCCCCCC2)CC[C@@]1(C)c1cccc(O)c1 [Compound 3, 3-((3R,4R)-1-Cyclooctyl-3,4-dimethylpiperidin-4-yl)phenol] | 68.1 ± 2.21 | > 10000 | 0 | 2910 ± 834 |  |  |  |  |  |  |  |
| C[C@H]1CN(C[C@H]2Cc3ccc(O)cc3CN2)CC[C@@]1(C)c1cccc(O)c1 [Compound 4, (R)-3-(((3R,4R)-4-(3-Hydroxyphenyl)-3,4-dimethylpiperidin-1-yl)methyl)-1,2,3,4-tetrahydroisoquinolin-7-ol] | 410 ± 130 |  |  | 205 | > 10000 | 0 |  |  |  |  |  |
| C[C@H]1CN(C[C@H]2Cc3ccccc3CN2)CC[C@@]1(C)c1cccc(O)c1 [Compound 5, 3-((3R,4R)-3,4-Dimethyl-1-(((R)-1,2,3,4-tetrahydroisoquinolin-3-yl)methyl)piperidin-4-yl)phenol] | 19.5 ± 6.6 | > 10000 | 0 | 38.8 ± 9.9 | > 10000 | 0 | > 10000 | no intrinsic activity | 0 | 0 | EC50 (DOP receptor [6]): > 10000 nM |
| CC(C)[C@@H](CN1CCC(c2cccc(O)c2)CC1)NC(=O)[C@H]1Cc2ccc(O)cc2CN1 [Compound 6, (R)-7-Hydroxy-N-((S)-1-(4-(3-hydroxyphenyl)piperidin-1-yl)-3-methylbutan-2-yl)-1,2,3,4-tetrahydroisoquinoline-3-carboxamide] |  | > 10000 | 0 |  | > 10000 | 0 |  | no intrinsic (agonist) activity | 0 | 0 | Ke more potent than that of JDTic (MOP receptor [7]; at the MOP and DOP receptors): 3–6 fold; nature of antagonism at MOP (MOP receptor [7]; listed as AT-076): competitive antagonist; also recorded: competitive antagonism; nature of antagonism at KOP (KOP receptor [8]): noncompetitive antagonist profile; also recorded: insurmountable antagonism; increase in NOP binding affinity compared with JDTic (NOP receptor [9]; ratio of Ki): 10 fold; nature of antagonism at NOP (NOP receptor [10]; listed as AT-076): noncompetitive antagonist profile; also recorded: insurmountable antagonism; Kb (DOP receptor [11]): 24.9 ± 13 nM; nature of antagonism at DOP (DOP receptor [11]; agonist DPDPE concentration-response curves, listed as AT-076): competitive antagonist; also recorded: competitive antagonism; EC50 (DOP receptor [6]): > 10000 nM |
| CC(C)[C@@H](CN1CCC(c2cccc(O)c2)CC1)NC(=O)[C@H]1Cc2ccccc2CN1 [Compound 7, (R)-N-((S)-1-(4-(3-Hydroxyphenyl)piperidin-1-yl)-3-methylbutan-2-yl)-1,2,3,4-tetrahydroisoquinoline-3-carboxamide] | 100 ± 0.9 | > 10000 | 0 | 1400 ± 111 |  |  | > 10000 |  | 7.0 ± 3.2 |  |  |
| CC(C)[C@@H](CN1CCC(c2ccccc2)CC1)NC(=O)[C@H]1Cc2ccc(O)cc2CN1 [Compound 8, (R)-7-Hydroxy-N-((S)-3-methyl-1-(4-phenylpiperidin-1-yl)butan-2-yl)-1,2,3,4-tetrahydroisoquinoline-3-carboxamide] | 2.15 ± 0.82 | 408 ± 41 | 72.3 ± 4 | > 10000 |  | 0 | 53.3 ± 12.1 |  | 18.3 ± 1.3 |  | Ki (NOP receptor [9]): 10.9 ± 2.14 nM |
| CC(C)[C@@H](CN1CC[C@@](C)(c2cccc(O)c2)[C@@H](C)C1)NC(=O)[C@H]1Cc2ccc(O)cc2CN1 [JDTic, (3R)-7-hydroxy-N-((1S)-1-{[(3R,4R)-4-(3-hydroxyphenyl)-3,4-dimethyl-1-piperidinyl]methyl}-2-methylpropyl)-1,2,3,4-tetrahydro-3-isoquinolinecarboxamide, reference compound] |  |  | 0 |  |  | 0 | > 10000 | no intrinsic activity | 0 | 0 | intrinsic activity in [35S]GTPγS functional assay at NOP (NOP receptor [5]; compound alone): no intrinsic activity; Kb (NOP receptor [10]): 680.2 ± 2.35 nM; nature of antagonism at NOP (NOP receptor [10]): noncompetitive antagonism; Ke KOP (antagonist potency) (KOP receptor [12]): 0.01 ± 0.00 ^f nM; Ke MOP (antagonist potency) (MOP receptor [13]): 3.41 ± 0.36 ^f nM; Ke DOP (antagonist potency) (DOP receptor [14]): 79.3 ± 9.3 ^f nM |
| Cc1cccc2c1CC[C@H](CN1CCC(c3c(Cl)cccc3Cl)CC1)C[C@@H]2O [SB-612111, (−)-cis-1-methyl-7-[[4-(2,6-dichlorophenyl)piperidin-1-yl]methyl]-6,7,8,9-tetrahydro-5H-benzocyclohepten-5-ol, reference compound] |  |  |  |  |  |  |  |  | 0 |  |  |
